# In ChEMBL document CHEMBL3425411, “Synthesis of β-Carboline-Based N-Heterocyclic Carbenes and Their Antiproliferative and Antimetastatic Activities against Human Breast Cancer Cells” (J Med Chem, 2015):
# The source made the active and inactive calls. No cut-off for these calls is given here.
# Experiments:
# [1] = system: 4T1; experiment: Antitumor activity against mouse 4T1 cells allografted in Balb/c mouse assessed as tumor growth inhibition at 10 mg/kg, po administered every alternative day for 5 weeks measured twice a week during compound dosing relative to control; type: functional
# In short: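 4T1 cells (7 × 10⁵) were injected into the second right mammary fat pad of 8-week-old female Balb/c mice, with a booster of about 5 × 10⁵ cells 4 days later. One week after the booster, dosing began at 10 mg/kg by oral gavage on alternate days for 5 weeks (n = 6). Controls received vehicle. Tumor size and body weight were measured twice weekly.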
# [2] = system: MDA-MB-231; experiment: Antimigratory activity against human MDA-MB-231 cells at >= 2.5 uM after 48 hrs by transwell assay
# [3] = system: MDA-MB-231; experiment: Induction of apoptosis in human MDA-MB-231 cells after 24 hrs by annexin V-propidium iodide/Alexa Fluor 488 staining-based flow cytometric analysis; type: functional, cell-based
# [4] = system: MDA-MB-231; experiment: Cell cycle arrest in human MDA-MB-231 cells assessed as accumulation at G0/G1 phase at 5 uM after 24 hrs by propidium iodide staining-based flow cytometric analysis (reference value: 44.3 to 47.1%); type: functional
# [5] = system: MDA-MB-231; experiment: Cell cycle arrest in human MDA-MB-231 cells assessed as accumulation at G2/M phase at 2.5 uM after 24 hrs by propidium iodide staining-based flow cytometric analysis (reference value: 18.2 to 23.1%); type: functional
# [6] = system: MDA-MB-231; experiment: Cell cycle arrest in human MDA-MB-231 cells assessed as accumulation at G2/M phase at 7.5 uM after 24 hrs by propidium iodide staining-based flow cytometric analysis (reference value: 18.2 to 23.1%); type: functional
# [7] = system: MDA-MB-231; experiment: Cell cycle arrest in human MDA-MB-231 cells assessed as accumulation at S phase at 2.5 uM after 24 hrs by propidium iodide staining-based flow cytometric analysis (reference value: 32.5 to 34.7%); type: functional
# [8] = system: MDA-MB-231; experiment: Cytotoxicity against human MDA-MB-231 cells assessed as growth inhibition after 24 to 72 hrs by MTT assay; type: functional, cell-based
# In short: (§1)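 About 5000 cells/well were grown 24 h in RPMI-1640 with 10% FBS, then given fresh medium with compound at various concentrations (from 10 mM DMSO stocks) for 24, 48 and 72 h. MTT (5 mg/mL stock) was added for 2 h and formazan dissolved in DMSO. Absorbance was read at 595 nm and expressed as percent proliferation versus DMSO control.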
# [9] = system: MDA-MB-231; experiment: Induction of apoptosis in human MDA-MB-231 cells assessed as late apoptotic cells at 5 uM after 24 hrs by annexin V-propidium iodide/Alexa Fluor 488 staining-based flow cytometric analysis (reference value: 2.08 to 3.78%); type: functional
# In short: (§2)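 MDA-MB-231 cells, about 2 × 10⁵ per well, seeded in triplicate and treated for 24 h in RPMI-1640 with 10% FBS. Stained with Alexa Fluor 488 annexin V and propidium iodide, then read by flow cytometry. AV+/PI+ events were counted as late apoptotic and reported as percentage of cells relative to control. Three independent experiments, mean ± SEM.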
# [10] = system: MDA-MB-231; experiment: Cell cycle arrest in human MDA-MB-231 cells assessed as accumulation at G0/G1 phase at 2.5 uM after 24 hrs by propidium iodide staining-based flow cytometric analysis (reference value: 44.3 to 47.1%); type: functional
# [11] = system: MDA-MB-231; experiment: Cell cycle arrest in human MDA-MB-231 cells assessed as accumulation at G2/M phase at 5 uM after 24 hrs by propidium iodide staining-based flow cytometric analysis (reference value: 18.2 to 23.1%); type: functional
# [12] = system: Mus musculus; experiment: Toxicity in Balb/c mouse allografted with mouse 4T1 cells assessed as reduction in body weight at 10 mg/kg, po administered every alternative day for 5 weeks measured twice a week during compound dosing; type: organism-based; parameters: dose 10 mg/kg, route oral; conditions: in vivo, 840 h
# In short: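 Female Balb/c mice, 8 weeks old, given 7 × 10⁵ 4T1 cells into the second right mammary fat pad, plus a booster of about 5 × 10⁵ cells after 4 days. One week later, 10 mg/kg by oral gavage on alternate days for 5 weeks, n = 6. Vehicle-dosed controls. Body weight and tumour size measured twice weekly.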
# [13] = system: MDA-MB-231; experiment: Induction of apoptosis in human MDA-MB-231 cells assessed as late apoptotic cells at 2.5 uM after 24 hrs by annexin V-propidium iodide/Alexa Fluor 488 staining-based flow cytometric analysis (reference value: 2.08 to 3.78%); type: functional; in short: as §2
# [14] = system: MDA-MB-231; experiment: Cell cycle arrest in human MDA-MB-231 cells assessed as accumulation at S phase at 5 uM after 24 hrs by propidium iodide staining-based flow cytometric analysis (reference value: 32.5 to 34.7%); type: functional
# [15] = system: MDA-MB-231; experiment: Induction of apoptosis in human MDA-MB-231 cells assessed as depolarization of mitochondrial membrane potential after 24 hrs by JC-1 staining-based flow cytometric analysis; type: functional, cell-based
# In short: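 Cells were seeded in 60 mm dishes, grown 24 h, then treated with compound for 24 h. Cells were stained with JC-1 and analysed by flow cytometry. Depolarization was read as green-only cells and as a fall in red/green fluorescence ratio, normalized to control. Three independent experiments, mean ± SEM.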
# [16] = Cytotoxicity against human H1299 cells assessed as growth inhibition after 24 to 72 hrs by MTT assay; type: functional, cell-based; conditions: NCI-H1299; in short: as §1
# [17] = system: MDA-MB-231; experiment: Induction of apoptosis in human MDA-MB-231 cells assessed as early apoptotic cells at 2.5 uM after 24 hrs by annexin V-propidium iodide/Alexa Fluor 488 staining-based flow cytometric analysis (reference value: 4.05 to 4.68%); type: functional
# [18] = system: MDA-MB-231; experiment: Induction of apoptosis in human MDA-MB-231 cells assessed as late apoptotic cells at 7.5 uM after 24 hrs by annexin V-propidium iodide/Alexa Fluor 488 staining-based flow cytometric analysis (reference value: 2.08 to 3.78%); type: functional; in short: as §2
# [19] = system: MDA-MB-231; experiment: Induction of apoptosis in human MDA-MB-231 cells assessed as early apoptotic cells at 10 uM after 24 hrs by annexin V-propidium iodide/Alexa Fluor 488 staining-based flow cytometric analysis (reference value: 4.05 to 4.68%); type: functional
# [20] = system: MCF7; experiment: Cytotoxicity against human MCF7 cells assessed as growth inhibition after 24 to 72 hrs by MTT assay; type: functional, cell-based; in short: as §1
# [21] = system: MDA-MB-231; experiment: Cell cycle arrest in human MDA-MB-231 cells assessed as accumulation at G2/M phase after 24 hrs by propidium iodide staining-based flow cytometric analysis; type: functional
# [22] = system: MDA-MB-231; experiment: Induction of apoptosis in human MDA-MB-231 cells assessed as late apoptotic cells at 10 uM after 24 hrs by annexin V-propidium iodide/Alexa Fluor 488 staining-based flow cytometric analysis (reference value: 2.08 to 3.78%); type: functional; in short: as §2
# [23] = system: MDA-MB-231; experiment: Induction of apoptosis in human MDA-MB-231 cells assessed as early apoptotic cells at 5 uM after 24 hrs by annexin V-propidium iodide/Alexa Fluor 488 staining-based flow cytometric analysis (reference value: 4.05 to 4.68%); type: functional
# [24] = system: MDA-MB-231; experiment: Cell cycle arrest in human MDA-MB-231 cells assessed as accumulation at S phase at 7.5 uM after 24 hrs by propidium iodide staining-based flow cytometric analysis (reference value: 32.5 to 34.7%); type: functional
# [25] = system: MDA-MB-231; experiment: Induction of apoptosis in human MDA-MB-231 cells assessed as early apoptotic cells at 7.5 uM after 24 hrs by annexin V-propidium iodide/Alexa Fluor 488 staining-based flow cytometric analysis (reference value: 4.05 to 4.68%); type: functional
Compound,Activity [2],Activity [3],Activity [4],Activity [5],Activity [6],Activity [7],IC50 [8],Activity [9],Activity [10],Activity [11],Activity [12],Activity [13],Activity [14],Activity [15],IC50 [16],Activity [17],Activity [18],Activity [19],IC50 [20],Activity [21],further results
COC(=O)c1cc2c3ccccc3[nH]c2c2cn(-c3ccc(C)cc3Br)c[n+]12.[Cl-],Active,Dose-dependent effect,47.3%,23.6%,32.5%,19.5%,7.28 µM,4.06%,56.8%,34.7%,Non-toxic,3.49%,17.9%,Dose-dependent effect,7.8 µM,5.42%,16.58%,55.63%,6.9 µM,Dose-dependent effect,TGI [1]: inactive; Activity [22]: 25.32%; Activity [23]: 6.93%; Activity [24]: 24.4%; Activity [25]: 24.22%
COC(=O)c1cc2c3ccccc3[nH]c2c2cn(-c3ccc(C(F)(F)F)cc3)c[n+]12.[Cl-],Active,Dose-dependent effect,45.3%,22.8%,38.2%,26.7%,7.98 µM,2.31%,50.4%,35.5%,Non-toxic,2.87%,19%,Dose-dependent effect,4.48 µM,4.4%,9.02%,14.3%,14.2 µM,Dose-dependent effect,"inhibition in vivo at 10 mg/kg ([1]; 4T1, 840 h, read-out: TGI): 20%; Activity [22]: 14.31%; Activity [23]: 5.23%; Activity [24]: 27.6%; Activity [25]: 9.28%"
COC(=O)c1cc2c3ccccc3[nH]c2c2cn(-c3ccc(F)cc3Cl)c[n+]12.[Cl-],Active,Dose-dependent effect,46.6%,23.4%,40.6%,29.8%,4.49 µM,3.26%,46.7%,33.9%,Non-toxic,1.16%,21.8%,Dose-dependent effect,5.13 µM,2.21%,7.04%,14.4%,6.8 µM,Dose-dependent effect,TGI [1]: inactive; Activity [22]: 11.92%; Activity [23]: 4.72%; Activity [24]: 28.22%; Activity [25]: 12.14%
